From PMC7880896 (European journal of medicinal chemistry, 2020)
Read-outs that look alike come from different tables or passages of the source.

Columns and labels:
[1] = test system: U87MG cells; experiment: MTT antiproliferative assay on U87MG glioblastoma cells; type: cell-based, human; details: for viability at 10 µM: Homo sapiens, U-87 MG, read-out: % Viability U87MG, 10 μM, ± SD
[2] = test system: HEK293 cells; experiment: MTT cytotoxicity assay on HEK293 healthy cell line; type: cell-based, human
Summary of the method: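 HEK293 cells were seeded 24 h before treatment. Compound was dissolved in DMSO (<1%) and diluted in DMEM, tested up to 100 μM. After 24 and 48 h exposure, wells were washed with D-PBS, and MTT from a 5 mg/mL stock was added for 4 h. Formazan was solubilised in DMSO and absorbance read at 540 nm. At least three independent experiments; IC50 given as mean ± SD.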

[3] = target: T1, human adenosine A1 receptor (Homo sapiens, UniProt P30542); experiment: Adenosine A1 receptor radioligand binding; details: read-out: Inhibition of A1 receptor radioligand binding
T1 sequence (P30542 1-326): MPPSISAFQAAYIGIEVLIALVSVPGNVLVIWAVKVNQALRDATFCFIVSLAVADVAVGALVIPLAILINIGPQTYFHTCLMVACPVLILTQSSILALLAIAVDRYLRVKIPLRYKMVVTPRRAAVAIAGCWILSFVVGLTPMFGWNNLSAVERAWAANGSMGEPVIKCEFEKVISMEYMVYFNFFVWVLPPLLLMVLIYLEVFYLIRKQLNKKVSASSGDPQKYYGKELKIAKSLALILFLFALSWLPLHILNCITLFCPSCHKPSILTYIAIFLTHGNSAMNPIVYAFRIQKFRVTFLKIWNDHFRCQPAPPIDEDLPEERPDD
Summary of the method: (§1)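 Membranes came from CHO cells expressing recombinant human A1 and HEK293 cells expressing human A2A. Cells were homogenised, centrifuged at 4°C and stored in buffer with 3 U/mL adenosine deaminase. Test compound (1 μM) was incubated with A1 membranes (40 μg) plus 2 nM [3H]DPCPX, or A2A membranes (20 μg) plus 15 nM [3H]ZM241385. Incubation was 60 min, 25°C, in 50 mM Tris-HCl pH 7.4 with 10 mM MgCl2. Bound ligand was GF/B-filtered and scintillation-counted.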

[4] = target: human adenosine A2A receptor (Homo sapiens, UniProt P29274); experiment: Adenosine A2A receptor radioligand binding; details: read-out: Inhibition of A2A receptor radioligand binding
human adenosine A2A receptor, sequence (P29274 whole entry): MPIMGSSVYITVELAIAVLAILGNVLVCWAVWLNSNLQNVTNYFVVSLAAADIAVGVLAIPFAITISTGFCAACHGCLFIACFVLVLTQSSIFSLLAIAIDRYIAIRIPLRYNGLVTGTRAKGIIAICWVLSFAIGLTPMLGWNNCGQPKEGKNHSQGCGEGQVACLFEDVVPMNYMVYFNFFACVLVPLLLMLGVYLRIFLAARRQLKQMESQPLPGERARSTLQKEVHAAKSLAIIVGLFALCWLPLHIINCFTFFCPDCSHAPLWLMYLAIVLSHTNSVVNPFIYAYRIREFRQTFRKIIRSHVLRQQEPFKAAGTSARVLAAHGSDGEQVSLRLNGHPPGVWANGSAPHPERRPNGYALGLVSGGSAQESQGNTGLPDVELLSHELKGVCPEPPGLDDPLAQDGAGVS
Summary of the method: as §1

[5] = test system: MCF7 cells; experiment: MTT antiproliferative assay on MCF7 cells; type: cell-based, human; details: read-out: IC50 MCF7, mean ± SD
Summary of the method: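 MCF7 cells were kept in DMEM/F-12 with 10% FBS, penicillin/streptomycin and L-glutamine, passaged every 3 days, and seeded 24 h before treatment. Compound was dissolved in DMSO (<1%) and diluted in DMEM. After 24 and 48 h exposure, cells were washed with D-PBS and given MTT from a 5 mg/mL stock for 4 h. Formazan was dissolved in DMSO and read at 540 nm. At least three independent experiments; mean ± SD.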

[6] = test system: U87MG cell line; details: read-out: IC50 on U87MG cell line; cited from earlier work
[7] = Homo sapiens, HEK293, read-out: IC50 HEK293

SMILES	IC50 [2, 7]	also measured
COc1ccc(-c2nc(SCC(=O)c3sc(-c4ccccc4)nc3C)[nH]c(=O)c2C#N)cc1OC [Compound 4d, 4-(3,4-dimethoxyphenyl)-2-((2-(4-methyl-2-phenylthiazol-5-yl)-2-oxoethyl)thio)-6-oxo-1,6-dihydropyrimidine-5-carbonitrile]	–	viability at 10 µM [1]: < 70%
Cc1nc(-c2ccccc2)sc1C(=O)CSc1nc(-c2cccc(Cl)c2)c(C#N)c(=O)[nH]1 [Compound 4e, 4-(3-chlorophenyl)-2-((2-(4-methyl-2-phenylthiazol-5-yl)-2-oxoethyl)thio)-6-oxo-1,6-dihydropyrimidine-5-carbonitrile]	> 100 µM	–
Cc1nc(-c2ccccc2)sc1C(=O)CSc1nc(-c2ccc(Cl)cc2)c(C#N)c(=O)[nH]1 [Compound 4f, 4-(4-chlorophenyl)-2-((2-(4-methyl-2-phenylthiazol-5-yl)-2-oxoethyl)thio)-6-oxo-1,6-dihydropyrimidine-5-carbonitrile]	> 100 µM	–
Cc1nc(-c2ccccc2)sc1C(=O)CSc1nc(-c2ccc3c(c2)OCO3)c(C#N)c(=O)[nH]1 [Compound 4h, 4-(benzo[d][1,3]dioxol-5-yl)-2-((2-(4-methyl-2-phenylthiazol-5-yl)-2-oxoethyl)thio)-6-oxo-1,6-dihydropyrimidine-5-carbonitrile]	> 100 µM	–
COc1ccc(-c2nc(C)c(C(=O)CSc3nc(-c4ccccc4)c(C#N)c(=O)[nH]3)s2)cc1 [Compound 4i, 2-((2-(2-(4-methoxyphenyl)-4-methylthiazol-5-yl)-2-oxoethyl)thio)-6-oxo-4-phenyl-1,6-dihydropyrimidine-5-carbonitrile]	> 100 µM	–
COc1ccc(-c2nc(C)c(C(=O)CSc3nc(-c4cccc(OC)c4)c(C#N)c(=O)[nH]3)s2)cc1 [Compound 4j, 4-(3-methoxyphenyl)-2-((2-(2-(4-methoxyphenyl)-4-methylthiazol-5-yl)-2-oxoethyl)thio)-6-oxo-1,6-dihydropyrimidine-5-carbonitrile]	–	viability at 10 µM [1]: < 70%
COc1ccc(-c2nc(C)c(C(=O)CSc3nc(-c4ccc(OC)cc4)c(C#N)c(=O)[nH]3)s2)cc1 [Compound 4k, 4-(4-methoxyphenyl)-2-((2-(2-(4-methoxyphenyl)-4-methylthiazol-5-yl)-2-oxoethyl)thio)-6-oxo-1,6-dihydropyrimidine-5-carbonitrile]	> 100 µM	–
COc1ccc(-c2nc(C)c(C(=O)CSc3nc(-c4ccc(OC)c(OC)c4)c(C#N)c(=O)[nH]3)s2)cc1 [Compound 4l, 4-(3,4-dimethoxyphenyl)-2-((2-(2-(4-methoxyphenyl)-4-methylthiazol-5-yl)-2-oxoethyl)thio)-6-oxo-1,6-dihydropyrimidine-5-carbonitrile]	–	viability at 10 µM [1]: < 70%
COc1ccc(-c2nc(C)c(C(=O)CSc3nc(-c4cccc(Cl)c4)c(C#N)c(=O)[nH]3)s2)cc1 [Compound 4m, 4-(3-chlorophenyl)-2-((2-(2-(4-methoxyphenyl)-4-methylthiazol-5-yl)-2-oxoethyl)thio)-6-oxo-1,6-dihydropyrimidine-5-carbonitrile]	> 100 µM	–
COc1ccc(-c2nc(C)c(C(=O)CSc3nc(-c4ccc5c(c4)OCO5)c(C#N)c(=O)[nH]3)s2)cc1 [Compound 4p, 4-(benzo[d][1,3]dioxol-5-yl)-2-((2-(2-(4-methoxyphenyl)-4-methylthiazol-5-yl)-2-oxoethyl)thio)-6-oxo-1,6-dihydropyrimidine-5-carbonitrile]	> 100 µM	–
Cc1nc(-c2ccc(Cl)cc2)sc1C(=O)CSc1nc(-c2ccccc2)c(C#N)c(=O)[nH]1 [Compound 4q, 2-((2-(2-(4-chlorophenyl)-4-methylthiazol-5-yl)-2-oxoethyl)thio)-6-oxo-4-phenyl-1,6-dihydropyrimidine-5-carbonitrile]	> 100 µM	–
COc1ccc(-c2nc(SCC(=O)c3sc(-c4ccc(Cl)cc4)nc3C)[nH]c(=O)c2C#N)cc1 [Compound 4s, 2-((2-(2-(4-chlorophenyl)-4-methylthiazol-5-yl)-2-oxoethyl)thio)-4-(4-methoxyphenyl)-6-oxo-1,6-dihydropyrimidine-5-carbonitrile]	> 100 µM	–
COc1ccc(-c2nc(SCC(=O)c3sc(-c4ccc(Cl)cc4)nc3C)[nH]c(=O)c2C#N)cc1OC [Compound 4t, 2-((2-(2-(4-chlorophenyl)-4-methylthiazol-5-yl)-2-oxoethyl)thio)-4-(3,4-dimethoxyphenyl)-6-oxo-1,6-dihydropyrimidine-5-carbonitrile]	> 100 µM	–
COc1ccc(-c2nc(SCC(=O)c3sc(-c4ccccc4)nc3C)nc(N)c2C#N)cc1 [Compound 5b, 4-amino-6-(4-methoxyphenyl)-2-((2-(4-methyl-2-phenylthiazol-5-yl)-2-oxoethyl)thio)pyrimidine-5-carbonitrile]	> 100 µM	–
Cc1nc(-c2ccccc2)sc1C(=O)CSc1nc(N)c(C#N)c(-c2ccc(Cl)cc2)n1 [Compound 5c, 4-amino-6-(4-chlorophenyl)-2-((2-(4-methyl-2-phenylthiazol-5-yl)-2-oxoethyl)thio)pyrimidine-5-carbonitrile]	> 100 µM	inhibition at 1 µM [3]: -23%
COc1ccc(-c2nc(C)c(C(=O)CSc3nc(N)c(C#N)c(-c4ccccc4)n3)s2)cc1 [Compound 5d, 4-amino-2-((2-(2-(4-methoxyphenyl)-4-methylthiazol-5-yl)-2-oxoethyl)thio)-6-phenylpyrimidine-5-carbonitrile]	> 100 µM	–
COc1ccc(-c2nc(C)c(C(=O)CSc3nc(N)c(C#N)c(-c4ccc(OC)cc4)n3)s2)cc1 [Compound 5e, 4-amino-6-(4-methoxyphenyl)-2-((2-(2-(4-methoxyphenyl)-4-methylthiazol-5-yl)-2-oxoethyl)thio)pyrimidine-5-carbonitrile]	> 100 µM	cytotoxic effect on HEK293 (in words) ([2]; healthy cell line): no cytotoxic effect even at high concentrations; inhibition at 1 µM [4]: -18%
Cc1nc(-c2ccc(Cl)cc2)sc1C(=O)CSc1nc(N)c(C#N)c(-c2ccccc2)n1 [Compound 5g, 4-amino-2-((2-(2-(4-chlorophenyl)-4-methylthiazol-5-yl)-2-oxoethyl)thio)-6-phenylpyrimidine-5-carbonitrile]	> 100 µM	–
COc1ccc(-c2nc(SCC(=O)c3sc(-c4ccc(Cl)cc4)nc3C)nc(N)c2C#N)cc1 [Compound 5h, 4-amino-2-((2-(2-(4-chlorophenyl)-4-methylthiazol-5-yl)-2-oxoethyl)thio)-6-(4-methoxyphenyl)pyrimidine-5-carbonitrile]	> 100 µM	inhibition at 1 µM [4]: -22%
N.N.[Cl][Pt][Cl] [cisplatin, reference compound]	–	IC50 ([2]; read-out: IC50 HEK293, MTT, mean ± SD, ND = viability higher than 50% at 100 μM): 8.44 ± 0.86 µM; IC50 ([1]; read-out: IC50 U87MG, MTT, mean ± SD): 1.67 ± 0.04 µM; IC50 [5]: 2.51 ± 0.29 µM
Cn1nnc2c(C(N)=O)ncn2c1=O [temozolomide]	–	IC50 [6]: 130 to 171 µM
